Experiments:
[1] = biological target: T1, zIRBP (zebrafish IRBP, gene II product, full-length two-module) (Danio rerio, UniProt F1Q9N9); experiment: fluorescence titration, enhancement of retinol fluorescence; format: binding
T1 sequence (F1Q9N9 22-615): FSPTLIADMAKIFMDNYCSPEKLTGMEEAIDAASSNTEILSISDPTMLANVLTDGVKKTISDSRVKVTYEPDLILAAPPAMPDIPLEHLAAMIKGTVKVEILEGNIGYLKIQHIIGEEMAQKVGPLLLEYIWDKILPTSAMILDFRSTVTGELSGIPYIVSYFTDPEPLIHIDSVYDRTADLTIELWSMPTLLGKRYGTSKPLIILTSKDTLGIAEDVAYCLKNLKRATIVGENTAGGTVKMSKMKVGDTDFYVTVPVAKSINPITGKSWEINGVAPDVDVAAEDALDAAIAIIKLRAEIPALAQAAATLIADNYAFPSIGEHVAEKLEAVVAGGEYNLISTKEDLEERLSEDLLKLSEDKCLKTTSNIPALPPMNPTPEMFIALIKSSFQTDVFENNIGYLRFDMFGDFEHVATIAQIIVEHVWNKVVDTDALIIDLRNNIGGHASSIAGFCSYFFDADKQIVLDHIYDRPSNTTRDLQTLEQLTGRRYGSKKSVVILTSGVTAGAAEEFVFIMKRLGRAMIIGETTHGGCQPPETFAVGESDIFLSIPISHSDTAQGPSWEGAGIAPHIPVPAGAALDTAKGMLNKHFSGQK
Summary of the method: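 Full-length zIRBP was expressed in E. coli BL21(DE3), His-trap purified, TEV-cleaved, and anion-exchange polished (>98% pure). Retinol in ethanol was added in 0.5 µL aliquots at 1 min intervals to 1 µM protein or to buffer (final alcohol ≤2%). Fluorescence was read at ex 330/em 480 nm with oleic acid at 0.0–0.112 µM. Kd came from a nonlinear least-squares one-site Hill fit.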

[2] = biological target: T2, zebrafish IRBP module 1 (z1) (Danio rerio, UniProt F1Q9N9); experiment: X-ray crystal structure, […] Å; format: binding; conditions: oleic acid in hydrophobic pocket of domain A; pH 7.5, PEG 8000
T2 sequence (F1Q9N9 22-330): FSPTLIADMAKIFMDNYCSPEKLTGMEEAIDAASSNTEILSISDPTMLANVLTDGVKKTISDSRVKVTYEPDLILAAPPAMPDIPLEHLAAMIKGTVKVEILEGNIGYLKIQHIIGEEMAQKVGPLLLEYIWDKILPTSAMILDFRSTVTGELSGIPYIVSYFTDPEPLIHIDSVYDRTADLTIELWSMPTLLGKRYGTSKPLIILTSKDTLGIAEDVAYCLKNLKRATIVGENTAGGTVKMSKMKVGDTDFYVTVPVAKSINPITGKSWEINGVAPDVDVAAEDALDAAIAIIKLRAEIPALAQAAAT

Kd [1] [µM]	SMILES	X-ray crystal structure, 1.90 Å [2]
0.91 ± 0.05	CC1=C(/C=C/C(C)=C/C=C/C(C)=C/CO)C(C)(C)CCC1 [all-trans retinol]	
	CCCCCCCC/C=C\CCCCCCCC(=O)O [oleic acid]	electron density for an extended oleic acid molecule in domain A

— publication PMC4624502 (Experimental eye research, 2015)
